Measured values reported in ChEMBL document CHEMBL5096209, “Structure-Activity Studies of 3,9-Diazaspiro[5.5]undecane-Based γ-Aminobutyric Acid Type A Receptor Antagonists with Immunomodulatory Effect” (J Med Chem, 2021).

Assays:
[1] = target: T1, GABA A receptor alpha-3/beta-2/gamma-2 (Homo sapiens, UniProt P18507+P34903+P47870); assay: Antagonist activity at human alpha3beta2gamma2 GABAA receptor expressed in HEKcells by FMP assay; format: cell-based, HEK
T1 sequence (P47870 whole entry): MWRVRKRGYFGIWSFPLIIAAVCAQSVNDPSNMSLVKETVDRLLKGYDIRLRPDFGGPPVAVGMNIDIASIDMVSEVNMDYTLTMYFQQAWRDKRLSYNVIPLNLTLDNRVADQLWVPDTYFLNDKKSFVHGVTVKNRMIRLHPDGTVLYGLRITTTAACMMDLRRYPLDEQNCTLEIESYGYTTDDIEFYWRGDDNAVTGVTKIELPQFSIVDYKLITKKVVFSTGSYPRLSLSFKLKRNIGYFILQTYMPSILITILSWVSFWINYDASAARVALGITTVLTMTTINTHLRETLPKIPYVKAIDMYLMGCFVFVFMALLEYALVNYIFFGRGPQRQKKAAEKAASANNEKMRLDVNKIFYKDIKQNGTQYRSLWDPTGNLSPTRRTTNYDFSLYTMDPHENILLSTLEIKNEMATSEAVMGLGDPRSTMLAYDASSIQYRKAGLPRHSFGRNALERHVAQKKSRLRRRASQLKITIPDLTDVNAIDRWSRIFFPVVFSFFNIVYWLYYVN
T1 sequence (P18507 whole entry): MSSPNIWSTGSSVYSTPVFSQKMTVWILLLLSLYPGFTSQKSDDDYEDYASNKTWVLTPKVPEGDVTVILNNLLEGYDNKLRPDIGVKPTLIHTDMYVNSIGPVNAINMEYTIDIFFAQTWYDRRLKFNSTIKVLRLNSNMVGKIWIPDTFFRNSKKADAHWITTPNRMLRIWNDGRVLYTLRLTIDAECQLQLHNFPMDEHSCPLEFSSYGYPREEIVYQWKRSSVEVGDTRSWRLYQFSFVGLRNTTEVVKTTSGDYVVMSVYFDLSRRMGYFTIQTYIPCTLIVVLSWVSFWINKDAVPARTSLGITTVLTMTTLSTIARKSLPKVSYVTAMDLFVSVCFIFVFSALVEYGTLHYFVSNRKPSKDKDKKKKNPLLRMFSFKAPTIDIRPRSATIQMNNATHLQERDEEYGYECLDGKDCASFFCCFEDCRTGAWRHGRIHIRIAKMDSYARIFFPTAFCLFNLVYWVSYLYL
T1 sequence (P34903 whole entry): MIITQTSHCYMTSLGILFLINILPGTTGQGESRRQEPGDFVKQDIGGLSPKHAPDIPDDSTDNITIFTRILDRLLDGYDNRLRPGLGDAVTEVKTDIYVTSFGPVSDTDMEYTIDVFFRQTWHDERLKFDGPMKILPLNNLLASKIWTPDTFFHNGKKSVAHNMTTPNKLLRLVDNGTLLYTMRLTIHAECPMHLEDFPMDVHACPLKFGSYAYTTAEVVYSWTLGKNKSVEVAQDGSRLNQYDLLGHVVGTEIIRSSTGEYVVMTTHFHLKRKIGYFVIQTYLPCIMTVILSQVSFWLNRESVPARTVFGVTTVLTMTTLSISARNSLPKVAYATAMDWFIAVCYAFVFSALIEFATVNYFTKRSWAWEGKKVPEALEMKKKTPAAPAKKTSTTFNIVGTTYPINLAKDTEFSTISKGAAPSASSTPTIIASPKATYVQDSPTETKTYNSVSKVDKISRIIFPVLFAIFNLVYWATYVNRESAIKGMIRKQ
In short: (§1)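 Human αβγ2 receptors in HEK293 cells: α1β2γ2 stably expressed, other αβγ2 subtypes transiently transfected into HEK293 Flp-In background cells (α:β:γ 1:1:2). FLIPR membrane potential assay with ΔRFU baseline to peak/plateau and GABA EC80 as agonist. IC50 from a four-parameter fit, at least three independent experiments.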

[2] = target: T2, Gamma-aminobutyric acid receptor subunit alpha-4/beta-1/delta (Homo sapiens, UniProt O14764+P18505+P48169); assay: Antagonist activity at recombinant human alpha4beta1delta GABAA receptor expressed in HEK293 Flp-In cells by FMP assay; format: cell-based, Flp-In-293
In short: (§2)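 HEK293 Flp-In cells stably expressing human δ subunit, transiently transfected with human α and β subunits (1:1) to form αβδ receptors. Read-out is the FLIPR membrane potential dye ΔRFU, baseline to peak/plateau, with GABA EC80 as agonist. Four-parameter fit of concentration–inhibition curves gives IC50, from at least three independent experiments.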

[3] = target: T3, GABA A receptor alpha-2/beta-2/gamma-2 (Homo sapiens, UniProt P18507+P47869+P47870); assay: Antagonist activity at human alpha2beta2gamma2 GABAA receptor expressed in HEK cells by FMP assay; format: cell-based; in short: as §1
T3 sequence (P47870 whole entry): T1 sequence (P47870 whole entry)
T3 sequence (P18507 whole entry): T1 sequence (P18507 whole entry)
T3 sequence (P47869 whole entry): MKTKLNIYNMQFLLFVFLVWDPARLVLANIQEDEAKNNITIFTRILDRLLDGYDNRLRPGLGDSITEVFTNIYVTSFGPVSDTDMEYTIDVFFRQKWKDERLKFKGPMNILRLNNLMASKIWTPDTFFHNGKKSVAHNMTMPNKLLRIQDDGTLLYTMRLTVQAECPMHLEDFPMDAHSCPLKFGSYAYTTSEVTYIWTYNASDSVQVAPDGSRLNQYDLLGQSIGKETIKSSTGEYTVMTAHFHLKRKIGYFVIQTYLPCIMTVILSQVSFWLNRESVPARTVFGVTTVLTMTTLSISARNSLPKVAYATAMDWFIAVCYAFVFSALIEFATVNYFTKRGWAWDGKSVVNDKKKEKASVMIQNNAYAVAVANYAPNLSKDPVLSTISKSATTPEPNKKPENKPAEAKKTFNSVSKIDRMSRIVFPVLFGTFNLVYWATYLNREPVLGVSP

[4] = target: T2, Gamma-aminobutyric acid receptor subunit alpha-4/beta-1/delta; assay: Antagonist activity at human alpha4beta1delta GABAA receptor expressed in HEK293 Flp-In cells by FMP assay; format: cell-based, Flp-In-293; in short: as §2
[5] = target: GABA-A receptor; anion channel; assay: Displacement of [3H]-muscimol from rat cortical synaptic membrane GABAA receptor assessed as inhibition constant by microscint-scintillation method; format: cell membranes, Cortex
In short: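 Rat cortical synaptic membranes, washed repeatedly in 50 mM Tris-HCl pH 7.4, 70–80 μg protein. Incubated at 0 °C with 5 nM [3H]-muscimol (final) and a range of test concentrations, then filtered and counted by scintillation. Nonspecific binding defined with 1.0 mM GABA. IC50 converted to Ki by Cheng–Prusoff, triplicate, three independent experiments.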

T2 sequence (P48169 whole entry): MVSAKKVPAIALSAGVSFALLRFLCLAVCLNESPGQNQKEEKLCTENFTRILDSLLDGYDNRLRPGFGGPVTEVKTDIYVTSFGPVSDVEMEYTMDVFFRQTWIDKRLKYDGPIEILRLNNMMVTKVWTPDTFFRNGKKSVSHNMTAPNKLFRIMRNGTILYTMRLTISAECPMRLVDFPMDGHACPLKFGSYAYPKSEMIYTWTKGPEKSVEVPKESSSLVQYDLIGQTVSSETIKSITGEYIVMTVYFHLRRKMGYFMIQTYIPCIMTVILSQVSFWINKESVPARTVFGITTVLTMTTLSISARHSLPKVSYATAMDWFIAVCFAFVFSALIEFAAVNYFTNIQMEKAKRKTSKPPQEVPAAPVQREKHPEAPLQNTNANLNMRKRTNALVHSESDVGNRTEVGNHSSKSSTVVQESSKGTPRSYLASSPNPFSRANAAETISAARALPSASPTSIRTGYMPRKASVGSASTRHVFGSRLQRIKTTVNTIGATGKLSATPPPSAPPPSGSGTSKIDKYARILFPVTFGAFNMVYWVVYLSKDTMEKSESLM
T2 sequence (O14764 whole entry): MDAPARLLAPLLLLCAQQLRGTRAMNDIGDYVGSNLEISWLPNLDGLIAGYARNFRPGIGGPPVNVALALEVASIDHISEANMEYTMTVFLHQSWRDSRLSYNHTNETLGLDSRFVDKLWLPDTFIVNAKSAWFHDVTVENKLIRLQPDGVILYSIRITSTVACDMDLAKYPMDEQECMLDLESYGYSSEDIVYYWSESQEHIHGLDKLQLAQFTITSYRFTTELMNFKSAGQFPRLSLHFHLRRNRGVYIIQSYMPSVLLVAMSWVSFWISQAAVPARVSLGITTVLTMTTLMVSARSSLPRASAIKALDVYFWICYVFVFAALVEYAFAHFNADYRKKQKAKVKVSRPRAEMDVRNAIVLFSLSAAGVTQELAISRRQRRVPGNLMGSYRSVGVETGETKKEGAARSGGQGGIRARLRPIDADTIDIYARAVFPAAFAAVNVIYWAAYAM
T2 sequence (P18505 whole entry): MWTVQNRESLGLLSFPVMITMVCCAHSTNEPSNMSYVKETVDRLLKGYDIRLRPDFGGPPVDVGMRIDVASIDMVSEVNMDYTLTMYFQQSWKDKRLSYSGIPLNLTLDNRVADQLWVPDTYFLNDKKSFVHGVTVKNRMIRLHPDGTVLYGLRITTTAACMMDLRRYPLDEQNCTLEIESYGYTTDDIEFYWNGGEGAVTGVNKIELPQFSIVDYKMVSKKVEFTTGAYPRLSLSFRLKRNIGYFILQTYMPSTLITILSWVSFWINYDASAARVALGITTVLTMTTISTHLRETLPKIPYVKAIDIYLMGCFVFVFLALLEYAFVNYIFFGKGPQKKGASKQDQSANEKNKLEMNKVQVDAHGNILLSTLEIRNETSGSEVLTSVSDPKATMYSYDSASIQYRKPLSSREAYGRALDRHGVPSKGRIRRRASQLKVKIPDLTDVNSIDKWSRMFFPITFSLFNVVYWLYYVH

IC50 [1] [nM] | IC50 ([1]; read-out: pIC50 (converted)) [nM] | IC50 [2] [nM] | IC50 ([2]; read-out: pIC50 (converted)) [nM] | IC50 [3] [nM] | IC50 ([3]; read-out: pIC50 (converted)) [nM] | IC50 [4] [nM] | IC50 ([4]; read-out: pIC50 (converted)) [nM] | Ki [5] [nM] | SMILES
290 | 288 | 1030 | 1020 | 2960 | 2950 |  |  |  | CC(=O)Nc1cccc(C(=O)N2CCC3(CCNCC3)CC2)c1
79 | 79.4 | 88 | 87.1 | 320 | 324 |  |  |  | O=C(Nc1cccc(C(=O)N2CCC3(CCNCC3)CC2)c1)c1cccs1
 |  |  |  |  |  | 1280 | 1260 | 520 | Cc1ccc(C(=O)N2CCC3(CCNCC3)CC2)cc1
 |  |  |  |  |  | 195 | 182 | 180 | Cc1cccc(C(=O)N2CCC3(CCNCC3)CC2)c1
